Measurements as given in ChEMBL document CHEMBL4261552, “4-Hydroxy-N-[3,5-bis(trifluoromethyl)phenyl]-1,2,5-thiadiazole-3-carboxamide: a novel inhibitor of the canonical NF-κB cascade” (Medchemcomm, 2017).

Tests used:
[1] = target: T1, Inhibitor of nuclear factor kappa-B kinase subunit epsilon (Homo sapiens) (UniProt Q14164); assay: Inhibition of human IKKepsilon at 100 uM using ERLLDDRHDSGLDSMKDEE as substrate after 60 mins in presence of ATP by ADP-Glo kinase assay relative to control
T1 sequence (whole entry): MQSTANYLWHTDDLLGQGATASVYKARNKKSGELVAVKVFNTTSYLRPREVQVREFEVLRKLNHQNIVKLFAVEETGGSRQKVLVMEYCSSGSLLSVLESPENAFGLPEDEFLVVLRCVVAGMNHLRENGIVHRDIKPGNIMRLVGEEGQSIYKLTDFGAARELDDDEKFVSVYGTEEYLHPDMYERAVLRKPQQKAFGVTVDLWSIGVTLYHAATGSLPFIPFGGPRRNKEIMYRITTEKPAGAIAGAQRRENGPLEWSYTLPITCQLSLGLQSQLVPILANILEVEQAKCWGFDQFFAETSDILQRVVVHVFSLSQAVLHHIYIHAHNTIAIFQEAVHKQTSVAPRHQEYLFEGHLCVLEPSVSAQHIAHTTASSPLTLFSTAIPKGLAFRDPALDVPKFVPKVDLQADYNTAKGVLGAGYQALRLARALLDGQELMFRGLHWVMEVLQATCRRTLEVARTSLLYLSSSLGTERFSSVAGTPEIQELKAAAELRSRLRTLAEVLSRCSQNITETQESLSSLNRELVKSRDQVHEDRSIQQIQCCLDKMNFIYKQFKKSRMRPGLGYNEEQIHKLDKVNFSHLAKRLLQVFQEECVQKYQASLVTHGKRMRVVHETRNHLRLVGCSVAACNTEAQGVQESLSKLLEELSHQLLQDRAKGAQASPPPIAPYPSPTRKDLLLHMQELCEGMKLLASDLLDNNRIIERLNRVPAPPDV

[2] = target: T2, Inhibitor of nuclear factor kappa-B kinase subunit beta (Homo sapiens, UniProt O14920); assay: Inhibition of human IKKbeta using ERLLDDRHDSGLDSMKDEE as substrate after 60 mins in presence of ATP by ADP-Glo kinase assay
T2 sequence (O14920 whole entry): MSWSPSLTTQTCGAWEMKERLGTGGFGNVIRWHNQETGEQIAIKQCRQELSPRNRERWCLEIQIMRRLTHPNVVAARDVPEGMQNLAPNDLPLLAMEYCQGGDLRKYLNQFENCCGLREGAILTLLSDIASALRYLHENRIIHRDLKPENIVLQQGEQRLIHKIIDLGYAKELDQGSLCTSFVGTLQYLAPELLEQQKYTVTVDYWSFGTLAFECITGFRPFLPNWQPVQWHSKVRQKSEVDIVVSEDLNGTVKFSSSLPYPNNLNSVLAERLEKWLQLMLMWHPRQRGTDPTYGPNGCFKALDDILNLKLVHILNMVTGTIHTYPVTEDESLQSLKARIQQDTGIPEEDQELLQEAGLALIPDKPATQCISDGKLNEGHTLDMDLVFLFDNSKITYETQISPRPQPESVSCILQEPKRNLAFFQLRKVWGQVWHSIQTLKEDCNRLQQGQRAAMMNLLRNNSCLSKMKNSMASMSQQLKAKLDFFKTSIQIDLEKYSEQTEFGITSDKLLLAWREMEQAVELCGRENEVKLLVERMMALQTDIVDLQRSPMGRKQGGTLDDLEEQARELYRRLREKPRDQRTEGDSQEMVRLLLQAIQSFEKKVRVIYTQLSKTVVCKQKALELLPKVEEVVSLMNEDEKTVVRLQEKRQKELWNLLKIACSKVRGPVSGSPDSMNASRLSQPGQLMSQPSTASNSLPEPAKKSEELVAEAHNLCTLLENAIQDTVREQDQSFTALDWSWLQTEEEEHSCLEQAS

[3] = target: T3, Inhibitor of nuclear factor kappa-B kinase subunit beta (Homo sapiens) (UniProt O14920); assay: Inhibition of human IKKbeta at 100 uM using ERLLDDRHDSGLDSMKDEE as substrate after 60 mins in presence of ATP by ADP-Glo kinase assay relative to control
T3 sequence (whole entry): T2 sequence (O14920 whole entry)

[4] = target: T4, Inhibitor of nuclear factor kappa-B kinase subunit alpha (Homo sapiens) (UniProt O15111); assay: Inhibition of human IKKalpha at 100 uM using ERLLDDRHDSGLDSMKDEE as substrate after 60 mins in presence of ATP by ADP-Glo kinase assay relative to control
T4 sequence (whole entry): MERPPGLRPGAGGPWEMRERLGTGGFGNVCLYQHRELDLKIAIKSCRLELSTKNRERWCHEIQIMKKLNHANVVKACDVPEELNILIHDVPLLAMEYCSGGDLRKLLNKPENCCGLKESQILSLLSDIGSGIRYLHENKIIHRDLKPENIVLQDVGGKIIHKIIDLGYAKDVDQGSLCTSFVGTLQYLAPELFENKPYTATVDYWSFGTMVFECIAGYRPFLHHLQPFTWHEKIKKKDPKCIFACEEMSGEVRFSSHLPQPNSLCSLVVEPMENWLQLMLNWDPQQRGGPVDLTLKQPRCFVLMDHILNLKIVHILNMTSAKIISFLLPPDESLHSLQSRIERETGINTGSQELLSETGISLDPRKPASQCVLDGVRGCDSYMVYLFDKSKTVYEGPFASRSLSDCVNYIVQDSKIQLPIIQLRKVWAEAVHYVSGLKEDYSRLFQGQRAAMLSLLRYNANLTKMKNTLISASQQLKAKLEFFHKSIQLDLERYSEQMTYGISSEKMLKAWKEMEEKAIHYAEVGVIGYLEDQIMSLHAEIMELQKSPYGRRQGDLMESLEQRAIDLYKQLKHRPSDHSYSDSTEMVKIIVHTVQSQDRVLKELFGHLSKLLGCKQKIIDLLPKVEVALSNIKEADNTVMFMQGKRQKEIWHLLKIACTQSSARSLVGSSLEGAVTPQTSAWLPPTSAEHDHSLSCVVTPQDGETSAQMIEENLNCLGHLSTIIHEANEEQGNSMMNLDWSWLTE

[5] = target: T5, Mitogen-activated protein kinase kinase kinase 14 (Homo sapiens, UniProt Q99558); assay: Inhibition of human NIK at 100 uM using AKDVDQGSLCTSFVGTLQY as substrate after 60 mins in presence of ATP by ADP-Glo kinase assay relative to control
Target sequence in this assay (Q99558 whole entry, looked up): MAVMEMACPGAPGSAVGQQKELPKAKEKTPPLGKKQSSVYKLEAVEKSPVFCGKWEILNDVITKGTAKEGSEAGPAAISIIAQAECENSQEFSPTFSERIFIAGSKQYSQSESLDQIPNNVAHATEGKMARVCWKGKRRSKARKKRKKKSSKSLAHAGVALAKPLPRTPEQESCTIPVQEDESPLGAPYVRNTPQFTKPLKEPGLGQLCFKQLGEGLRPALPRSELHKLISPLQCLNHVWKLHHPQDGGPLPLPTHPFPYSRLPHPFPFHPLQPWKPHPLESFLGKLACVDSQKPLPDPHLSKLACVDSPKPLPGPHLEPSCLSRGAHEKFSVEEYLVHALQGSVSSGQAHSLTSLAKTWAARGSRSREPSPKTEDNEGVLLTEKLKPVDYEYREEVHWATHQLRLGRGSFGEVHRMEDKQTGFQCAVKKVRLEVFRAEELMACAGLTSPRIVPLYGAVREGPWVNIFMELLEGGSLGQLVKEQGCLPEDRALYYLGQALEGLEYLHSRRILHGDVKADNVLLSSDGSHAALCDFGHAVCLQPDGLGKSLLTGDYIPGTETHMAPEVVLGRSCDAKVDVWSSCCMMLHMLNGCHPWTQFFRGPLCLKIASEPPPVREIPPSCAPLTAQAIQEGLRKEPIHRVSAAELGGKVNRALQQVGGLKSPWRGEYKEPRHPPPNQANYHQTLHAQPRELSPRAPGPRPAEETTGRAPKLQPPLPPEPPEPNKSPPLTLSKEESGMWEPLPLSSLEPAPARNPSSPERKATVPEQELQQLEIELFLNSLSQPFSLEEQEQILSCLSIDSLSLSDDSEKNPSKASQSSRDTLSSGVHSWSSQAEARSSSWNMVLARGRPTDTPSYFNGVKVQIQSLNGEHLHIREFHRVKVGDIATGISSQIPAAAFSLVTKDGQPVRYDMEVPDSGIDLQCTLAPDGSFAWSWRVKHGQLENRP

[6] = target: T2, Inhibitor of nuclear factor kappa-B kinase subunit beta; assay: Inhibition of IKK-beta in human Jurkat cells assessed as reduction in TNFalpha-stimulated IkBalpha degradation preincubated for 60 mins followed by TNFalpha stimulation for 20 mins by immunoblot analysis; assay type: cell-based
[7] = target: T6, Inhibitor of nuclear factor kappa-B kinase subunit alpha (Homo sapiens, UniProt O15111); assay: Inhibition of human IKKalpha using ERLLDDRHDSGLDSMKDEE as substrate after 60 mins in presence of ATP by ADP-Glo kinase assay
T6 sequence (O15111 whole entry): T4 sequence (whole entry)

[8] = target: T7, Inhibitor of nuclear factor kappa-B kinase subunit epsilon (Homo sapiens, UniProt Q14164); assay: Inhibition of human IKKepsilon using ERLLDDRHDSGLDSMKDEE as substrate after 60 mins in presence of ATP by ADP-Glo kinase assay
T7 sequence (Q14164 whole entry): T1 sequence (whole entry)

[9] = target: T5, Mitogen-activated protein kinase kinase kinase 14; assay: Inhibition of human NIK using AKDVDQGSLCTSFVGTLQY as substrate after 60 mins in presence of ATP by ADP-Glo kinase assay
Target sequence in this assay (Q99558 whole entry): as the sequence (Q99558 whole entry, looked up) above

[10] = test system: MDA-MB-231; assay: Cytotoxicity against human MDA-MB-231 cells after 72 hrs by CellTox green assay; assay type: cell-based; settings: MDA-MB-231, 72 h
How it was run: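 MDA-MB-231 cells (5×10^3/well) exposed to 0.001 - 100 µM compound or DMSO vehicle for 72 h. Membrane-integrity loss read by CellTox green fluorescence. IC50 taken by nonlinear regression; mean ± SD of three independent experiments.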

[11] = test system: MDA-MB-231; assay: Inhibition of constitutively activated canonical NF-kB signaling pathway in human MDA-MB-231 cells assessed as residual activity at 10 uM after 24 hrs by luciferase reporter gene assay relative to control; assay type: cell-based
How it was run: (§1)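 MDA-MB-231 cells (constitutive NF-κB) nucleofected with 3 µg of NF-κB-RE firefly luciferase plus TK-Renilla plasmids (10:1), then cultured 24 h. Compound added for a further 6 h or 24 h, without stimulus. Firefly/Renilla ratio expressed as % of DMSO-treated control; mean ± SD of three independent experiments.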

[12] = test system: MDA-MB-231; assay: Inhibition of constitutively activated canonical NF-kB signaling pathway in human MDA-MB-231 cells assessed as residual activity at 10 uM after 6 hrs by luciferase reporter gene assay relative to control; assay type: cell-based; how it was run: as §1
[13] = test system: MDA-MB-231; assay: Antiproliferative activity against human MDA-MB-231 cells assessed as DNA content after 72 hrs by Hoechst 33258 staining based fluorescence assay; assay type: functional, cell-based; settings: MDA-MB-231, 72 h
How it was run: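 MDA-MB-231 cells (5 x 10³/well) grown in DMEM with 10% FBS and exposed to 0.001 - 200 µM compound or DMSO vehicle for 72 h. Cells were washed with PBS and lysed in 0.02% SDS in SSC buffer for 1 h at 37 °C. Hoechst 33258 (1 µg/mL) was then added and fluorescence read at ex 355/em 460 nm. IC50 taken by nonlinear regression; mean ± SD of three independent experiments.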

[14] = test system: Jurkat; assay: Inhibition of TNFalpha-activated canonical NF-kB signaling pathway in human Jurkat cells assessed as residual activity at 1 uM after 6 hrs by luciferase reporter gene assay relative to control; assay type: cell-based
How it was run: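 Jurkat cells nucleofected with 3 µg of NF-κB-RE firefly luciferase and TK-Renilla plasmids (10:1), then cultured 24 h at 37 °C. Compound added for a further 6 h, with TNFα in the last 20 min. Firefly luminescence normalized to Renilla and expressed as % of DMSO+TNFα control; mean ± SD of three experiments.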

Row | SMILES | inhibition [1] [%] | IC50 [2] [µM] | inhibition [3] [%] | inhibition [4] [%] | inhibition [5] [%] | IC50 [6] [µM] | IC50 [7] [µM] | IC50 [8] [µM] | IC50 [9] [µM] | IC50 [10] [µM] | Activity [11] [%] | Activity [12] [%] | IC50 [13] [nM] | Activity [14] [%]
1 | O=C(Nc1cc(C(F)(F)F)cc(C(F)(F)F)c1)c1n[nH]nc1O | 15.3 | > 100 | 5.14 | 24.5 | -9.5 | > 100 | > 100 | > 100 | > 100 | – | – | – | – | –
2 | O=C(Nc1cc(Cl)cc2c1[nH]c1cnccc12)c1cccnc1 | – | 0.087 | – | – | – | 0.186 | > 100 | > 100 | > 100 | > 100 | 8.67 | 19.5 | 900 | 38.1
3 | Cn1nc(O)c(C(=O)Nc2cc(C(F)(F)F)cc(C(F)(F)F)c2)n1 | 6.92 | > 100 | 5.19 | 46.9 | 9.1 | > 100 | > 100 | > 100 | > 100 | – | – | – | – | –
4 | Cn1cc(C(=O)Nc2cc(C(F)(F)F)cc(C(F)(F)F)c2)c(O)n1 | 17.2 | > 100 | 12.7 | 12.1 | 7.23 | 25.9 | > 100 | > 100 | > 100 | – | – | – | – | –
5 | COc1nsnc1C(=O)Nc1cc(C(F)(F)F)cc(C(F)(F)F)c1 | 21.9 | > 100 | 8.51 | 24.1 | -1.9 | > 100 | > 100 | > 100 | > 100 | – | – | – | – | –
6 | O=C(Nc1cccc(C(F)(F)F)c1)c1nonc1O | 32.1 | > 100 | 2.06 | -2.5 | 11.8 | 1.72 | > 100 | > 100 | > 100 | – | – | – | – | –
7 | O=C(Nc1cc(C(F)(F)F)cc(C(F)(F)F)c1)c1nonc1O | – | > 100 | 12.2 | 18.6 | 19.3 | 6.93 | > 100 | 58.5 | > 100 | – | – | – | – | –

The next lines start with results.

Row | inhibition [1] [%] | IC50 [2] [µM] | inhibition [3] [%] | inhibition [4] [%] | inhibition [5] [%] | IC50 [6] [µM] | IC50 [7] [µM] | IC50 [8] [µM] | IC50 [9] [µM] | SMILES | IC50 [10] [µM] | Activity [11] [%] | Activity [12] [%] | IC50 [13] [nM] | Activity [14] [%]
8 | 25.8 | > 100 | -0.94 | – | -1.1 | > 100 | 35.5 | > 100 | > 100 | O=C(Nc1cccc(C(F)(F)F)c1)c1nsnc1O | – | – | – | – | –
9 | 14.2 | > 100 | 13.9 | 13.2 | 24.1 | 1.32 | > 100 | > 100 | > 100 | Cc1c(C(=O)Nc2cc(C(F)(F)F)cc(C(F)(F)F)c2)c(O)nn1C | – | – | – | – | –
10 | – | > 100 | 31.6 | 29.3 | -9.2 | > 100 | > 100 | 44.8 | > 100 | Nc1nonc1C(=O)Nc1cc(C(F)(F)F)cc(C(F)(F)F)c1 | – | – | – | – | –
11 | – | > 100 | 11.2 | 13.1 | 12.1 | > 100 | > 100 | 58.5 | > 100 | Cn1nnc(O)c1C(=O)Nc1cc(C(F)(F)F)cc(C(F)(F)F)c1 | – | – | – | – | –
